In ChEMBL document CHEMBL3085673, “The design of a novel series of muscarinic receptor antagonists leading to AZD8683, a potential inhaled treatment for COPD” (Bioorg Med Chem Lett, 2013):

Legend:
[1] = system: Cavia porcellus; test: Inhibition of methacholine-induced bronchoconstriction in Dunkin-Hartley guinea pig administered via intratracheal/intranasal after 24 hrs relative to control; type: functional
How it was run: (§1)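 Dunkin-Hartley guinea pigs dosed in 0.9% saline by intratracheal or intranasal microsprayer under halothane. At 2, 4, 24 or 48 h, animals were terminally anaesthetised with pentobarbitone and ventilated at 60 breaths/min, 2 mL tidal volume. Peak respiratory resistance measured after IV methacholine 10 μg/kg. Percent inhibition calculated against a time-matched vehicle group. For duration, dosing was at the ED80 dose, measured or predicted from trachea potency.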

[2] = Intrinsic clearance in human liver microsomes; type: ADME; conditions: read-out: CLH
[3] = molecular target: Muscarinic acetylcholine receptor M3 (Cavia porcellus, UniProt Q8VH26); test: Antagonist activity at M3 receptor in Dunkin-Hartley guinea pig trachea assessed as inhibition of methacholine-induced airway smooth muscle contraction after 1 to 4 hrs; conditions: read-out: pA2 (converted)
Muscarinic acetylcholine receptor M3 (Cavia porcellus, UniProt Q8VH26), sequence (Q8VH26 whole entry): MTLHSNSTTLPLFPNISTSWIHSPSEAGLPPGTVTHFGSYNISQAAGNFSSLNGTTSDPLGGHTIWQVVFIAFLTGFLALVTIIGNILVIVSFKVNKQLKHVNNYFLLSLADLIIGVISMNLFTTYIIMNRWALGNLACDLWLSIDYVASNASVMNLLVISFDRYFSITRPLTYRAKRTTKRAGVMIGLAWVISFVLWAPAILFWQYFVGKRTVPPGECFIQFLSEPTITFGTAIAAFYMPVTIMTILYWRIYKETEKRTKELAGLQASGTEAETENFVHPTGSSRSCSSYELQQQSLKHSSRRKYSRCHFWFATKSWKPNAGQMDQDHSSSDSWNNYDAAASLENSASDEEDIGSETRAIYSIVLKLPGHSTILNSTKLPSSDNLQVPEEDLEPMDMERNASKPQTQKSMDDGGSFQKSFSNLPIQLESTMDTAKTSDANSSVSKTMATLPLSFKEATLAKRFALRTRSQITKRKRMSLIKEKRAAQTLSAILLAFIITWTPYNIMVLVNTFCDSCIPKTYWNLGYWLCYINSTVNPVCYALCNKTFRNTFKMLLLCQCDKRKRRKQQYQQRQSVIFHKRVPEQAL
How it was run: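 Isolated guinea pig tracheal rings equilibrated 1 h, re-tensioned to 1 g, primed with methacholine, then a cumulative methacholine curve (3 × 10^-9 to 3 × 10^-5 M). Vehicle or compound equilibrated 1 or 4 h before a second curve (3 × 10^-9 to 1 × 10^-3 M final). Isometric force as % of curve-1 maximum. pA2 calculated from vehicle and test A50 values; n = 2.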

[4] = Half life in guinea pig lung administered via intratracheal instillation at 1 ug/kg by HPLC-MS analysis; type: ADME, tissue-based, Cavia porcellus; conditions: inhaled or intranasal, 0.001 mg/kg
How it was run: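 Halothane-anaesthetised guinea pigs given 1 μg/kg by intratracheal instillation. Lungs collected at 0.25-24 h after barbiturate overdose, homogenised in phosphate buffer and added to ice-cold methanol. Supernatant analysed by mass spectrometry/HPLC.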

[5] = system: Cavia porcellus; test: Inhibition of methacholine-induced bronchoconstriction in Dunkin-Hartley guinea pig administered via intratracheal/intranasal after 2 to 4 hrs relative to control; type: functional; conditions: inhaled or nasal; how it was run: as §1
[6] = Plasma protein binding in human; type: ADME, cell-free; conditions: read-out: PPB (converted)
[7] = molecular target: Muscarinic acetylcholine receptor M3 (Homo sapiens, UniProt P20309); test: Displacement of [3H]NMS from recombinant human M3 receptor expressed in CHO-K1 cells after 16 hrs by SPA method; type: cell-based
Muscarinic acetylcholine receptor M3 (Homo sapiens, UniProt P20309), sequence (P20309 whole entry): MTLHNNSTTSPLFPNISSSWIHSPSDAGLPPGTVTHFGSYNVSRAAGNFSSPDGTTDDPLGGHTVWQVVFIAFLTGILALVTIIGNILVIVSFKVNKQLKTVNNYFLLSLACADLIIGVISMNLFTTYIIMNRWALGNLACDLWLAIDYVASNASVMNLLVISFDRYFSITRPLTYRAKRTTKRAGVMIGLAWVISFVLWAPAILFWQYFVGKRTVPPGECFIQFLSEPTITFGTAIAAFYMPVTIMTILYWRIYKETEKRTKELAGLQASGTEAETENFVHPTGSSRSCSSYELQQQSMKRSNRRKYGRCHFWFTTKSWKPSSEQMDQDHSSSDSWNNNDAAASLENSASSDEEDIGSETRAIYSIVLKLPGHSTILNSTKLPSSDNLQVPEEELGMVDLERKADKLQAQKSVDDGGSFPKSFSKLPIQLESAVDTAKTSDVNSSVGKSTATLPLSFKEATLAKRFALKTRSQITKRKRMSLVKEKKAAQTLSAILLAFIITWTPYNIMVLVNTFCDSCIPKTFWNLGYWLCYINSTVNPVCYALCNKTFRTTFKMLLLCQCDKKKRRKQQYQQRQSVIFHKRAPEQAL
How it was run: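 Nonspecific binding defined with atropine 1 µM; eight total-binding replicates per plate. Incubated at room temperature at least 16 h to equilibrium before counting; n ≥ 2.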

[8] = system: Cavia porcellus; test: Toxicity in guinea pig assessed as reduction of pilocarpine-induced salivation administered via intranasal administered for 4 hrs followed by pilocarpine challenge measured every 5 mins for 15 mins; type: organism-based
How it was run: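 Compound or vehicle given intranasally under halothane. At 4 h, animals were anaesthetised with urethane and the mouth dried with gauze for 5 min. Baseline saliva taken on a pre-weighed pad over 5 min. Pilocarpine 0.6 mg/kg given subcutaneously, then pads replaced every 5 min for 15 min and saliva quantified by pad weight gain.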

[9] = Therapeutic index, ratio of ED80 for methacholine-induced bronchoconstriction in Dunkin-Hartley guinea pig to EC50 for reduction of pilocarpine-induced salivation in guinea pig; type: organism-based, Cavia porcellus; conditions: in vivo, read-out: TI
[10] = system: Cavia porcellus; test: Inhibition of methacholine-induced bronchoconstriction in Dunkin-Hartley guinea pig administered via intratracheal/intranasal after 48 hrs relative to control; type: functional; how it was run: as §1

Row | SMILES | inhibition (INH) [1] [%] | microsomal CLint [2] [µL/min/mg] | Kb [3] [nM] | half-life [4] [min] | ED80 [5] [µg/kg] | fraction unbound [6] | IC50 [7] [nM] | EC50 [8] [µg/kg] | selectivity ratio [9] | inhibition (INH) [10] [%]
1 | O=C(O[C@H]1C[N+]2(CCCc3ccncc3)CCC1CC2)C1(C2=CC=CC2)CCCCCC1 | 0 | 57 | 0.126 | 1140 | 1 | 0.12 | < 0.0398 | – | – | –
2 | Cc1cc(CCC[N+]23CCC(CC2)[C@@H](OC(=O)C2(C4=CC=CC4)CCCCCC2)C3)ccn1 | 0 | 135 | 0.158 | 2620 | 1 | 0.03 | < 0.0316 | – | – | –
3 | Cc1ccc(CCC[N+]23CCC(CC2)[C@@H](OC(=O)C2(C4=CC=CC4)CCCCCC2)C3)cn1 | – | 77 | – | 1150 | – | 0.05 | 0.158 | – | – | –
4 | O=C(O[C@H]1C[N+]2(CCCc3nc4ccccc4o3)CCC1CC2)C1(C2=CC=CC2)CCCCCC1 | – | – | – | 558 | – | 0.04 | – | – | – | –
5 | NC(=O)C[N+]12CCC(CC1)[C@@H](OC(=O)C1(C3=CC=CC3)CCCCCC1)C2 | – | 19 | 0.0794 | 684 | – | 0.18 | 0.2 | – | – | –
6 | O=C(C[N+]12CCC(CC1)[C@@H](OC(=O)C1(C3=CC=CC3)CCCCCC1)C2)Nc1ccon1 | 0 | 150 | 0.02 | 1140 | 1 | 0.18 | < 0.0631 | > 10 | – | –
7 | Cc1cc(NC(=O)C[N+]23CCC(CC2)[C@@H](OC(=O)C2(C4=CC=CC4)CCCCCC2)C3)no1 | 56 | 26 | 0.251 | 1600 | 3 | 0.03 | 0.158 | > 30 | ≥ 10 | –
8 | O=C(C[N+]12CCC(CC1)[C@@H](OC(=O)C1(C3=CC=CC3)CCCCCC1)C2)Nc1ccccn1 | – | 55 | 0.398 | 1540 | 1 | 0.04 | 0.158 | > 30 | ≥ 10 | 84
9 | O=C(C[N+]12CCC(CC1)[C@@H](OC(=O)C1(C3=CC=CC3)CCCCCC1)C2)Nc1cccnn1 | – | 70 | 0.0794 | 2540 | – | 0.1 | 0.158 | > 10 | – | –
10 | O=C(C[N+]12CCC(CC1)[C@@H](OC(=O)C1(C3=CC=CC3)CCCCCC1)C2)Nc1cnccn1 | 88 | 43 | 0.126 | 1380 | 1 | 0.075 | < 0.126 | > 10 | ≥ 10 | 73
11 | O=C(C[N+]12CCC(CC1)[C@@H](OC(=O)C1(C3=CC=CC3)CCCCCC1)C2)Nc1ccc(Cl)nn1 | 89 | – | 0.2 | 3400 | 3 | 0.04 | 0.2 | > 30 | ≥ 10 | –
12 | O=C(O[C@H]1C[N+]2(Cc3nc4ccccc4o3)CCC1CC2)C1(C2=CC=CC2)CCCCCC1 | – | 78 | 0.158 | 780 | – | 0.023 | 0.1 | > 10 | – | –
13 | O=C(O[C@H]1C[N+]2(Cc3nc(-c4ccccc4)no3)CCC1CC2)C1(C2=CC=CC2)CCCCCC1 | – | 102 | 0.398 | 1020 | 3 | 0.01 | 0.158 | – | – | 0
14 | O=C(O[C@H]1C[N+]2(Cc3cc(-c4ccccc4)no3)CCC1CC2)C1(C2=CC=CC2)CCCCCC1 | – | 63 | 0.316 | 990 | 3 | 0.01 | 0.251 | > 30 | – | 0
15 | O=C(O[C@H]1C[N+]2(Cc3cc(-c4ccccc4)on3)CCC1CC2)C1(C2=CC=CC2)CCCCCC1 | – | 79 | 3.16 | 726 | – | 0.005 | 0.0794 | – | – | –
16 | O=C(O[C@H]1C[N+]2(Cc3nnc(-c4ccccc4)o3)CCC1CC2)C1(C2=CC=CC2)CCCCCC1 | – | 97 | 0.2 | 1320 | 3 | 0.035 | 0.316 | > 30 | – | 0
17 | O=C(O[C@H]1C[N+]2(CCc3ccccc3)CCC1CC2)C1(C2=CC=CC2)CCCCCC1 | – | 105 | 0.316 | – | – | 0.007 | 0.0794 | – | – | –
18 | Cc1ccc(CC[N+]23CCC(CC2)[C@@H](OC(=O)C2(C4=CC=CC4)CCCCCC2)C3)s1 | – | 130 | 0.316 | – | – | 0.01 | 0.0631 | – | – | –
19 | O=C(O[C@H]1C[N+]2(CCCOc3ccccc3)CCC1CC2)C1(C2=CC=CC2)CCCCCC1 | 31 | 75 | 0.794 | 612 | 3 | 0.085 | 0.0631 | – | – | –
20 | C[N+]1(C)[C@@H]2C[C@@H](OC(=O)C(O)(c3cccs3)c3cccs3)C[C@H]1[C@@H]1O[C@@H]12.O.[Br-] [TIOTROPIUM BROMIDE] | >80 | – | – | – | 0.3 | – | – | < 0.3 | – | 69
